Test results as given in ChEMBL document CHEMBL4024710, “Discovery of novel 1,2,3,4-tetrahydrobenzo[4, 5]thieno[2, 3-c]pyridine derivatives as potent and selective CYP17 inhibitors” (Eur J Med Chem, 2017).

Assays:
[1] = molecular target: T1, Steroid 17-alpha-hydroxylase/17,20 lyase (Rattus norvegicus, UniProt P11715); experiment: Inhibition of CYP17 in Sprague-Dawley rat testes microsomes using 17-alpha hydroxyprogesterone as substrate and NADPH as cofactor pretreated for 5 mins followed by substrate and cofactor addition after 60 mins by LC/Ms analysis; set-up: species or system Testis
T1 sequence (P11715 whole entry): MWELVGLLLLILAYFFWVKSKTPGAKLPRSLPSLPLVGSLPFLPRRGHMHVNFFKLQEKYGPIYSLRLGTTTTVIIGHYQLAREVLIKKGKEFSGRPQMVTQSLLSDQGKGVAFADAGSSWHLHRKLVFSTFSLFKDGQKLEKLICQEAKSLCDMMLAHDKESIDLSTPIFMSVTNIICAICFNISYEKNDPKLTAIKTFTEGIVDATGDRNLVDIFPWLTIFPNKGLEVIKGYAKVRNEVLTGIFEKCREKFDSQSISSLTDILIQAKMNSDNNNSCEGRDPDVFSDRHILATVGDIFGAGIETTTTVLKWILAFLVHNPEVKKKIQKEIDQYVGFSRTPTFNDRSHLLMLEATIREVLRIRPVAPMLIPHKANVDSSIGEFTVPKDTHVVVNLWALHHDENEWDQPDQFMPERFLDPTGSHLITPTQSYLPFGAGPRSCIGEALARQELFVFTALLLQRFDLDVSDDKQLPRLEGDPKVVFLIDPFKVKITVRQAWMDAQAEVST
In short: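 Rat testis microsomes from male SD rats weighing 220–250 g, prepared at 4 °C by differential centrifugation (9000 g, then 105,000 g pellet). 2 µg protein in 0.05 M phosphate pH 7.5 preincubated with inhibitor 5 min at 25 °C. Started with 10 µM 17α-hydroxyprogesterone plus 4.2 mM NADPH, 60 min at 25 °C, stopped with methanol. Androstenedione measured by LC/MS; IC50 is the mean of at least three experiments.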

[2] = molecular target: T2, Steroid 17-alpha-hydroxylase/17,20 lyase (Homo sapiens, UniProt P05093); experiment: Inhibition of recombinant human CYP17 expressed in human A549 cell membranes using 17-alpha hydroxyprogesterone as substrate and NADPH as cofactor pretreated for 5 mins followed by substrate and cofactor addition after 60 mins by LC/MS analysis
T2 sequence (P05093 whole entry): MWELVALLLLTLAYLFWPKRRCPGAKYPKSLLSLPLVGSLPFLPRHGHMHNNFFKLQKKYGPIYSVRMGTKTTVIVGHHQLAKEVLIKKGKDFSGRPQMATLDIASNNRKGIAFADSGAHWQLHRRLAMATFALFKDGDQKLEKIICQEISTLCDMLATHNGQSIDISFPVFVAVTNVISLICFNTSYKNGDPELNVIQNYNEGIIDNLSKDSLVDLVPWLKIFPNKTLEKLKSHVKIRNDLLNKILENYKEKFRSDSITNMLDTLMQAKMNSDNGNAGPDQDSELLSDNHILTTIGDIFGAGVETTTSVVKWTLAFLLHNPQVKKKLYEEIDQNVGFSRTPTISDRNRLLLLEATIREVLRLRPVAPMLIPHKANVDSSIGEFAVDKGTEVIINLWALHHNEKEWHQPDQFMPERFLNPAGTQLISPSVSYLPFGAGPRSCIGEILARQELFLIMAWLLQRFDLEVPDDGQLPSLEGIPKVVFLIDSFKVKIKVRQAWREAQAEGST
In short: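 Enzyme source was purified membranes of A549 cells expressing human CYP17 from an adenoviral vector. 2 µg membrane protein in 0.05 M phosphate pH 7.5 with inhibitor, preincubated 5 min at 25 °C. Reaction started with 10 µM 17α-hydroxyprogesterone and 4.2 mM NADPH, run 60 min at 25 °C, methanol stop. Androstenedione quantified by LC/MS; IC50 is the mean of at least three experiments.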

[3] = molecular target: Cytochrome P450 3A4 (Homo sapiens, UniProt P08684); experiment: Inhibition of human hepatic CYP3A4; format: ADME
Cytochrome P450 3A4, sequence (P08684 whole entry): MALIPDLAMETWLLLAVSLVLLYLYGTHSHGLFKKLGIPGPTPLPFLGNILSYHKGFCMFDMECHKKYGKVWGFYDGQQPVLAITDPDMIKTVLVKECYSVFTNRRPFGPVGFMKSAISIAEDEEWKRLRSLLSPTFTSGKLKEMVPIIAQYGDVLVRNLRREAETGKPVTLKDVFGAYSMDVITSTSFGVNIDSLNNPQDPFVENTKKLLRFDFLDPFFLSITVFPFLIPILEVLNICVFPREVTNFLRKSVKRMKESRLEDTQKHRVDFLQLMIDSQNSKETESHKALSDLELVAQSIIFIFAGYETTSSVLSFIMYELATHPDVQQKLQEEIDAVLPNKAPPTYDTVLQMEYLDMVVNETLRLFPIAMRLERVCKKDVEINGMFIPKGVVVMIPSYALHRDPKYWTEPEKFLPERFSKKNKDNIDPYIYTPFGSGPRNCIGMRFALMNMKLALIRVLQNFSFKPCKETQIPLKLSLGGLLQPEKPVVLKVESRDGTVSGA

[4] = molecular target: T3, CYP1A2 (Homo sapiens, UniProt P05177); experiment: Inhibition of human hepatic CYP1A2 at 1 uM relative to control; format: ADME
T3 sequence (P05177 whole entry): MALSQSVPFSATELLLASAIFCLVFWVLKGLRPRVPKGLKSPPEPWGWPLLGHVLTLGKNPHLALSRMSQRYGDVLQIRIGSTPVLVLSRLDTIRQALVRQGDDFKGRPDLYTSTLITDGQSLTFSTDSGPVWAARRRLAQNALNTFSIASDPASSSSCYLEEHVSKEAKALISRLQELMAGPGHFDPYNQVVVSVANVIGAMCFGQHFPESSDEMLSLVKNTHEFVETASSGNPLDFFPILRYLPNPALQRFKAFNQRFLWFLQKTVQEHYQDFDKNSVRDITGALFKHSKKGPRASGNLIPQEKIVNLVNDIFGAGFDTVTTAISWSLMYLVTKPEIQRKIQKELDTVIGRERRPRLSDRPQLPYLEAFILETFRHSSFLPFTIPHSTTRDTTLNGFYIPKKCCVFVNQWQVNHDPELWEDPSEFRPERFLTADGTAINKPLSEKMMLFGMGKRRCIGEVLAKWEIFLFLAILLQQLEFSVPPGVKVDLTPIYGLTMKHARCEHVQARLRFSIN

[5] = molecular target: T3, CYP1A2; experiment: Inhibition of human hepatic CYP1A2 at 10 uM relative to control; format: ADME
[6] = molecular target: T4, CYP2C9 (Homo sapiens, UniProt P11712); experiment: Inhibition of human hepatic CYP2C9 at 1 uM relative to control; format: ADME
T4 sequence (P11712 whole entry): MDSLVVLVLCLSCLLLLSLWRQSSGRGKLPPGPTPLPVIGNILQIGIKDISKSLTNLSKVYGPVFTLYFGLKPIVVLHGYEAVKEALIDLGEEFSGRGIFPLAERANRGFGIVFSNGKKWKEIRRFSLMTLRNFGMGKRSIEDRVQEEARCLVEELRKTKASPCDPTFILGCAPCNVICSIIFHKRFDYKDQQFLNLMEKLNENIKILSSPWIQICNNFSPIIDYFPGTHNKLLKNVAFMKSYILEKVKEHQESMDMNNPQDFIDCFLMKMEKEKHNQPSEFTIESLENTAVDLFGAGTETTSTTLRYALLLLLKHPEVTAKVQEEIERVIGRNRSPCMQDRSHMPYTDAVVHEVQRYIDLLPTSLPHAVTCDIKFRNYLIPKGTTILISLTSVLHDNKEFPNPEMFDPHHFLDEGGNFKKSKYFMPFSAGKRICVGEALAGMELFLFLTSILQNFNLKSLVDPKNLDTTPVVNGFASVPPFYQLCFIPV

[7] = molecular target: T4, CYP2C9; experiment: Inhibition of human hepatic CYP2C9 at 10 uM relative to control; format: ADME
[8] = molecular target: T5, CYP2C19 (Homo sapiens, UniProt P33261); experiment: Inhibition of human hepatic CYP2C19 at 1 uM relative to control; format: ADME
T5 sequence (P33261 whole entry): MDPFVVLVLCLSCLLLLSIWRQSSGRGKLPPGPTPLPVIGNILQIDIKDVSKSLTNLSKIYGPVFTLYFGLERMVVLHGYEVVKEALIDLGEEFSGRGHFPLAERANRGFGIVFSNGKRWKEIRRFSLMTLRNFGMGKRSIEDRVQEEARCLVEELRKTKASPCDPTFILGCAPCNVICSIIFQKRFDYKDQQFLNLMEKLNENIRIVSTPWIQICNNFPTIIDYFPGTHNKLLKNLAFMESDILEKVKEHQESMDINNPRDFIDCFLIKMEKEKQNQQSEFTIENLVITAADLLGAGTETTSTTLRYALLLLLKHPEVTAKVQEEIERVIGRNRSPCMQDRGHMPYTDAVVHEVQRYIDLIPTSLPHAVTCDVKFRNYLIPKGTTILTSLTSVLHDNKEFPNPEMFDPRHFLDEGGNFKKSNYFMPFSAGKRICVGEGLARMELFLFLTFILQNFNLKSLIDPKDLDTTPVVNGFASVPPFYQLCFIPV

[9] = molecular target: T5, CYP2C19; experiment: Inhibition of human hepatic CYP2C19 at 10 uM relative to control; format: ADME
[10] = molecular target: T6, CYP2D6 (Homo sapiens, UniProt P10635); experiment: Inhibition of human hepatic CYP2D6 at 1 uM relative to control; format: ADME
T6 sequence (P10635 whole entry): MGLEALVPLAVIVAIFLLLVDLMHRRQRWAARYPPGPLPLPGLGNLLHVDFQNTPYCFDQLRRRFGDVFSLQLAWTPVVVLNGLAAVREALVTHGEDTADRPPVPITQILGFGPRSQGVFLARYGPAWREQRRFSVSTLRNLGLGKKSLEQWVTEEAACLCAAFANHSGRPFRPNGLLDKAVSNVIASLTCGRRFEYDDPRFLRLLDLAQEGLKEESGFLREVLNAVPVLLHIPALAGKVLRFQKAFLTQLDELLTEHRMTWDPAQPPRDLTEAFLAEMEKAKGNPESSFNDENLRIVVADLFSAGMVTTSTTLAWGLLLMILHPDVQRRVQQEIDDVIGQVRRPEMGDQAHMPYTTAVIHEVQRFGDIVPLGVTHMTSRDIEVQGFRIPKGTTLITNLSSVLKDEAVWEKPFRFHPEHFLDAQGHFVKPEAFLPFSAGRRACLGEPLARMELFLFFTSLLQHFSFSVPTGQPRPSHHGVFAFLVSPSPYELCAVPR

[11] = molecular target: T6, CYP2D6; experiment: Inhibition of human hepatic CYP2D6 at 10 uM relative to control; format: ADME
[12] = molecular target: T2, Steroid 17-alpha-hydroxylase/17,20 lyase; experiment: Potency index, ratio of abiraterone IC50 to compound IC50 for recombinant human CYP17 expressed in human A549 cell membranes; format: cell-based
In short: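 Human CYP17 came from purified membranes of A549 cells expressing the cloned gene through an adenoviral system. 2 µg membrane protein was preincubated with inhibitor in 0.05 M phosphate buffer, pH 7.5, at 25 °C for 5 min. The reaction was started with 10 µM 17α-hydroxyprogesterone and 4.2 mM NADPH, run 60 min at 25 °C and stopped with methanol. Androstenedione was quantified by LC/MS.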

[13] = system: Rattus norvegicus; experiment: Suppression of serum testosterone levels in po dosed Sprague-Dawley rat administered as single dose measured up to 24 hrs post dose by ELISA; format: functional, organism-based
In short: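 Serum was sampled before dosing and at 2, 4, 8 and 24 h. Testosterone was measured by ELISA and expressed as % of the mean pretreatment value; mean ± SEM, n = 6.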

[14] = molecular target: T2, Steroid 17-alpha-hydroxylase/17,20 lyase; experiment: Residual CYP17 activity in human NCI-H295R cells assessed as testosterone production at 1 uM measured after 72 hrs relative to control

For `Brc1ccc2sc3c(c2c1)CCN(Cc1cccnc1)C3`, the IC50 [1] was 517 nM.

`CC(=O)Nc1ccc2sc3c(c2c1)CCN(Cc1cccnc1)C3` was tested, and the IC50 [1] was over 1000 nM.

`C=C(C)c1ccncc1CN1CCc2c(sc3ccc(F)cc23)C1` gave an IC50 [1] of 980 nM.

Compound `N#Cc1ccc2sc3c(c2c1)CCN(Cc1cccnc1)C3` has an IC50 [1] of 257 nM.

In the case of `COc1cncc(CN2CCc3c(sc4ccc(F)cc34)C2)c1`, the IC50 [1] is reported as 33.9 nM, the IC50 [2] is reported as 45 nM and the IC50 [3] is reported as 6530 nM. The inhibition at 1 µM [4] was 8.7%, the inhibition at 10 µM [5] was 61.2% and the inhibition at 1 µM [6] was 0%. For the same compound, the inhibition at 10 µM [7] was 53.8%, the inhibition at 1 µM [8] was 0% and the inhibition at 10 µM [9] was 84.9%. For the same compound, the inhibition at 1 µM [10] was 21.7% and the inhibition at 10 µM [11] was 76.1%.

For `Fc1ccc2sc3c(c2c1)CCN(Cc1c[nH]cn1)C3`, the IC50 [1] was 29.8 nM, the IC50 [2] was 24.3 nM and the IC50 [3] was 685 nM. For the same compound, the inhibition at 1 µM [4] was 87.9%, the inhibition at 10 µM [5] was 99.4% and the inhibition at 1 µM [6] was 98.5%. For the same compound, the inhibition at 10 µM [7] was 100%, the inhibition at 1 µM [8] was 91.2% and the inhibition at 10 µM [9] was 98.7%. The inhibition at 1 µM [10] was 35.7% and the inhibition at 10 µM [11] was 49.6%.

Compound `Fc1ccc2sc3c(c2c1)CCN(Cc1cccnc1)C3` has an IC50 [1] of 28.1 nM, an IC50 [2] of 29 nM and an IC50 [3] of 7900 nM. The inhibition at 1 µM [4] was 20.6%, the inhibition at 10 µM [5] was 71.6% and the inhibition at 1 µM [6] was 6.6%. It also gave an inhibition at 10 µM [7] of 53.2%, an inhibition at 1 µM [8] of 47.3% and an inhibition at 10 µM [9] of 92.5%. The inhibition at 1 µM [10] was 37.5% and the inhibition at 10 µM [11] was 83.7%.

Work on `CC1(C)OB(c2ccc3sc4c(c3c2)CCN(Cc2cccnc2)C4)OC1(C)C` yielded an IC50 [1] of 115 nM.

In the case of `c1cncc(CN2CCc3c(sc4ccccc34)C2)c1`, the IC50 [1] is reported as 28.1 to 54.9 nM.

`Cc1ccncc1CN1CCc2c(sc3ccc(F)cc23)C1` was tested, and the IC50 [1] was 15.8 nM, the IC50 [2] was 20.1 nM and the “Ratio IC50” value [12] was 1.5. It also gave an IC50 [3] of 8560 nM, an inhibition at 1 µM [4] of 16.3% and an inhibition at 10 µM [5] of 62.2%. For the same compound, the inhibition at 1 µM [6] was 0%, the inhibition at 10 µM [7] was 21.8% and the inhibition at 1 µM [8] was 11.7%. The inhibition at 10 µM [9] was 65.2%, the inhibition at 1 µM [10] was 12% and the inhibition at 10 µM [11] was 56.8%. For the same compound, the Activity [13] was “Dose-dependent effect” and the residual activity at 1 µM [14] was 52%.

`Fc1ccc2sc3c(c2c1)CCN(Cc1cnccc1C1CC1)C3` showed an IC50 [1] of 61.1 nM.

`C[C@]12CC[C@H](O)CC1=CC[C@@H]1[C@@H]2CC[C@]2(C)C(c3cccnc3)=CC[C@@H]12` [ABIRATERONE] showed an IC50 [1] of 24.7 nM, an inhibition at 1 µM [4] of 34% and an inhibition at 10 µM [5] of 92.5%. The inhibition at 1 µM [6] was 31.6%, the inhibition at 10 µM [7] was 82.5% and the inhibition at 1 µM [8] was 39.6%. It also gave an inhibition at 10 µM [9] of 91.6%, an inhibition at 1 µM [10] of 10.4% and an inhibition at 10 µM [11] of 78.5%. For the same compound, the residual activity at 1 µM [14] was 74%.

Work on `Cc1ccc2sc3c(c2c1)CCN(Cc1cccnc1)C3` yielded an IC50 [1] of 257 nM.

With `Clc1ccc2sc3c(c2c1)CCN(Cc1cccnc1)C3` the IC50 [1] was 449 nM.
